Experimental data from PubChem BioAssay.
Results filed as inconclusive are left out. Active and inactive are the calls of the source.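 How the source made its calls, unless noted: active means inhibition over a set limit, the all-compound mean plus 3 SD, in both replicate runs; inconclusive means over that limit in just one replicate run; inactive means at or under that limit in both runs.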

Experiments:
[1] = S. cerevisiae growth inhibition in permissive medium (OD615), pilot counter-assay for S. cerevisiae lifespan shortening project, permissive growth control (AID 705;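 active means growth inhibition above 25% in both replicates, a cutoff set 3 SD above the mean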); settings: OD615, 24 h, at 10 µM, active compounds read high
In short: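 System: Engineered DeaD yeast | Buffer or medium: SC raffinose/galactose permissive medium | Doses: 10 µM single dose, 0.25% DMSO | Times: 24 h exposure, 30 °C | Measured by: OD615 turbidity read | Read-out: Yeast growth inhibition indicated by reduced 24 h OD615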

[2] = S. cerevisiae growth inhibition in restrictive medium, OD615, pilot screen, restrictive growth control, yeast lifespan reduction project (AID 706;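 active means growth inhibition above a set limit, 3 SD over mean compound inhibition, in both replicates, cut at about 43% in these data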;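 further: modified DeaD lifespan yeast strain shifted to restrictive glucose medium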); settings: OD615, 48 h, at 10 µM, active compounds read high
In short: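 Assay system: engineered S. cerevisiae DeaD strain; Buffer or medium: CSMM-D glucose medium; Dosing: 10 µM compound, 0.25% DMSO; Times: cell pre-growth 4 h, compound exposure 48 h, 30 °C; Detection: absorbance (optical density) measured at 615 nm.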

[3] = doxorubicin toxicity protection in MRP-1 cells – H69AR cells, CellTiter-Glo, duplicate, MRP-1 activator project, pilot screen (AID 807;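 active means viability increase at or above a cutoff of the median across tested compounds plus 3 SD, cut at about 8.5% in these data, passing the limit was not always enough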;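 further: compound pretreatment 18-22 h then 72 h combined with doxorubicin; 0% = doxorubicin alone and 100% = vehicle without doxorubicin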); settings: H69AR viability with doxorubicin, CellTiter-Glo luminescence; at 10 µM; active compounds read high
[4] = viability of HCT116 without oncogenic beta-catenin – human colon tumor cells, pilot screen (AID 823;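 active means cell viability at or below a set limit in both duplicate runs, the limit being the all-compound median minus 4 SD, cut at about 23% in these data, passing the limit was not always enough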;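 further: 0% = wells killed by 20 µM Hyamine and 100% = untreated DMSO cell wells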); settings: HCT116 beta-catenin knockout viability, CellTiter-Glo, 60 h; at 10 µM; active compounds read low
[5] = viability of PTEN-null HCT116 cells – cell-based, HCT116 clonal line, CellTiter-Glo, pilot screen (AID 824;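 active means viability at or below 27.92% in each of two runs, the all-compound median minus 4 SD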;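 further: 0% = 20 µM Hyamine control and 100% = vehicle cell control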); settings: HCT116 PTEN-deleted viability, 60 h, at 10 µM, active compounds read low
[6] = RAM pathway blockade in budding yeast – dse1pr::URA3 reporter, 5-FOA selection, pilot screen (AID 869);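 further: 0% = DMSO wells with no growth and 100% = 10 µM 1-NA-PP1 with full growth; RAM network block rescues cells from 5-FOA so hits raise OD615 growth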; settings: S. cerevisiae dse1pr::URA3 5-FOA growth, OD615, 2 d; at 10 µM; active compounds read high; strain carries analog-sensitive mutant Cbk1 kinase
[7] = RAM signaling pathway blockade in yeast – S. cerevisiae, Pdr1DBD-CYC8 efflux-inhibited sensitized strain, primary screen (AID 1298;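 active means RAM network inhibition above 8.4% in each of two replicates, 3 SD over the compound average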;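 further: 0% = DMSO untreated cells without growth and 100% = 10 µM 1-NA-PP1 full growth; higher means more yeast growth rescued from 5-FOA killing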); settings: S. cerevisiae cbk1-as DSE1-URA3 strain, 5-FOA growth OD615, 2 d; at 50 µM; active compounds read high

COc1ccccc1-c1nnc(NC(=O)C(C)SC2=NCCS2)s1 (configuration not stated)
inactive: growth inhibition [1] 5.92% | viability increase [3] -4.43% | viability [4] 83.4% | viability [5] 91.2% | inhibition [6] -0.115% | RAM network inhibition [7] 6.22%
active: growth inhibition [2] 48.7%

Cc1cccc(-n2ncc3c(Nc4ccc(F)cc4)ncnc32)c1
inactive: growth inhibition [1] -11.3% | growth inhibition [2] -5.18% | viability increase [3] 2.21% | viability [4] 106% | viability [5] 95.4% | inhibition [6] 3.18% | RAM network inhibition [7] 1.56%

CCOC(=O)C1=C(C)NC(C)=C(C(=O)OCC)C1C(=O)O
inactive: growth inhibition [1] -3.05% | growth inhibition [2] -4.22% | viability increase [3] -3.51% | viability [4] 93.5% | viability [5] 90% | inhibition [6] 0.265% | RAM network inhibition [7] 1.53%

Cc1ccc(NC(=O)C2CCCN2S(=O)(=O)c2ccc3c(c2)CCC(=O)N3)cc1Cl (configuration not stated)
inactive: growth inhibition [1] -9.43% | growth inhibition [2] 8.74% | viability increase [3] 3.52% | viability [4] 81.8% | viability [5] 85.8% | inhibition [6] 2.66% | RAM network inhibition [7] 3.45%

CNc1oc(C)nc1S(=O)(=O)c1ccccc1
inactive: growth inhibition [1] -13.1% | growth inhibition [2] -7.71% | viability increase [3] -0.15% | viability [4] 99.9% | viability [5] 98.1% | inhibition [6] 1.98% | RAM network inhibition [7] 0.25%

CCOC(=O)N1CCN(C(=O)CN(c2ccc(Oc3ccccc3)cc2)S(C)(=O)=O)CC1
inactive: growth inhibition [1] -5.22% | growth inhibition [2] -15.6% | viability increase [3] -2% | viability [4] 75.2% | viability [5] 66.2% | inhibition [6] 0.265% | RAM network inhibition [7] 2.44%

COc1cc2c(c(O)c1OC)C(=O)C(OC)CCC2 (configuration not stated)
inactive: growth inhibition [1] 0.06% | growth inhibition [2] -2.16% | viability increase [3] -0.47% | viability [4] 97% | viability [5] 93.7% | inhibition [6] 0.275% | RAM network inhibition [7] -0.62%

O=C(CCc1nc2ccccc2[nH]1)NCc1ccc2c(c1)OCO2
inactive: growth inhibition [1] -8.32% | growth inhibition [2] -4.06% | viability increase [3] -2.13% | viability [4] 97.8% | viability [5] 91.7% | inhibition [6] 2.1% | RAM network inhibition [7] 1.84%

CCCCOCCCNC(=O)Cc1cccs1
inactive: growth inhibition [1] -16.7% | growth inhibition [2] -10.3% | viability increase [3] -2.03% | viability [4] 91.8% | viability [5] 90% | inhibition [6] 0.465% | RAM network inhibition [7] 5.12%

Cc1ccc(/C=N/c2sc3c(c2C#N)CCC3)s1
inactive: growth inhibition [1] -1.95% | growth inhibition [2] -5.03% | viability increase [3] -0.97% | viability [4] 96.1% | viability [5] 93.8% | inhibition [6] 1.21% | RAM network inhibition [7] 7%

Cc1nc2ccccc2c2oc(C(=O)NC3CC3)cc12
inactive: growth inhibition [1] -8% | growth inhibition [2] 5.36% | viability increase [3] -2.61% | viability [4] 112% | viability [5] 89.6% | inhibition [6] 0.79% | RAM network inhibition [7] -1.66%

O=C1c2ccccc2C(=O)C1c1ccncc1
inactive: growth inhibition [1] 4.93% | growth inhibition [2] -1.51% | viability increase [3] -1.88% | viability [4] 92.6% | viability [5] 91.3% | inhibition [6] 0.79% | RAM network inhibition [7] -0.62%

Brc1ccccc1Cn1c(-c2cncs2)nc2ccccc21
inactive: growth inhibition [1] -8.58% | growth inhibition [2] 25.2% | viability increase [3] -3.44% | viability [4] 79.2% | viability [5] 73.9% | inhibition [6] 0.68% | RAM network inhibition [7] 3.2%

C=CCn1c(CSc2nc3ccccc3s2)nnc1SCC(=O)NCc1ccco1
inactive: growth inhibition [1] 1.06% | growth inhibition [2] 30.4% | viability increase [3] -3.87% | viability [4] 96.6% | viability [5] 90.4% | inhibition [6] 0.105% | RAM network inhibition [7] 2.19%

CCOC(=O)N1CCN(C(=O)C(NC(=O)C2CCC(C)CC2)C(C)C)CC1 (configuration not stated)
inactive: growth inhibition [1] 10.9% | growth inhibition [2] 7.68% | viability increase [3] -0.76% | viability [4] 101% | viability [5] 99.9% | inhibition [6] -0.215% | RAM network inhibition [7] -0.98%

Cc1cc(Nc2cccc(C)c2C)n2nc(C)nc2n1
inactive: growth inhibition [1] -17% | growth inhibition [2] -8.21% | viability increase [3] -1.13% | viability [4] 102% | viability [5] 98.3% | inhibition [6] 1.25% | RAM network inhibition [7] 3.39%

COc1ccc(N(CC(=O)N2CCCCC2)S(=O)(=O)c2c(C)nn(C)c2C)cc1
inactive: growth inhibition [1] -5.81% | growth inhibition [2] 5.36% | viability increase [3] -2.35% | viability [4] 105% | viability [5] 96.7% | inhibition [6] 1.69% | RAM network inhibition [7] 2.99%

N#Cc1ccc(CSCC(=O)O)cc1
inactive: growth inhibition [1] -10.3% | growth inhibition [2] -2.01% | viability increase [3] 1.1% | viability [4] 97.4% | viability [5] 107% | inhibition [6] 2.8% | RAM network inhibition [7] 4.42%

COc1ccc(S(=O)(=O)N2CCCC2C(=O)Nc2ccc(C(C)=O)cc2)cc1 (configuration not stated)
inactive: growth inhibition [1] -19.4% | growth inhibition [2] -11% | viability increase [3] -0.66% | viability [4] 97.6% | viability [5] 95.8% | inhibition [6] 2.13% | RAM network inhibition [7] 1.47%

CC1CCc2nn(CC(=O)NCCCN3CCCC3=O)cc2C1 (configuration not stated)
inactive: growth inhibition [1] -17.8% | growth inhibition [2] -22.7% | viability increase [3] -1.1% | viability [4] 103% | viability [5] 93.7% | inhibition [6] 1.29% | RAM network inhibition [7] 4.13%

CCOc1ccc(N(CC(=O)Nc2ccccc2C)S(=O)(=O)c2c(C)noc2C)cc1
inactive: growth inhibition [1] 10.9% | growth inhibition [2] 4.1% | viability increase [3] -5.61% | inhibition [6] 2.38% | RAM network inhibition [7] -0.84%
active: viability [4] 15.9% | viability [5] 18.1%

CCOC(=O)CC1C(=O)NCCN1Cc1cccc(C(F)(F)F)c1 (configuration not stated)
inactive: growth inhibition [1] -4.03% | growth inhibition [2] -3.95% | viability increase [3] -1.61% | viability [4] 97.4% | viability [5] 86% | inhibition [6] 1.66% | RAM network inhibition [7] -0.14%

O=C(COc1ccccc1)N1CCN(S(=O)(=O)c2cccs2)CC1
inactive: growth inhibition [1] -4.47% | growth inhibition [2] -11% | viability increase [3] -0.82% | viability [4] 94% | viability [5] 85.3% | inhibition [6] 0.6% | RAM network inhibition [7] 7.83%

COCCCNC(=O)CN1C(=O)CSc2ncccc21
inactive: growth inhibition [1] -3.21% | growth inhibition [2] 3.79% | viability increase [3] 0.91% | viability [4] 105% | viability [5] 101% | inhibition [6] 2.06% | RAM network inhibition [7] 2.8%

O=C(CCN1CCN(c2ccccc2)CC1)Nc1ccc2c(c1)OCO2
inactive: growth inhibition [1] -5.71% | growth inhibition [2] 0.05% | viability increase [3] -4.06% | viability [4] 91.7% | viability [5] 92.4% | inhibition [6] 2.58% | RAM network inhibition [7] 1.28%

Cc1ccc(Cn2nnc3c(=O)n(CC(=O)c4ccccc4)cnc32)cc1
inactive: growth inhibition [1] -5.55% | growth inhibition [2] -9.49% | viability increase [3] -2.92% | viability [4] 96.7% | viability [5] 91.5% | inhibition [6] 3.42% | RAM network inhibition [7] 5.01%

CSc1nnc(Cn2c(=O)sc3ccccc32)n1-c1ccccc1
inactive: growth inhibition [1] -2.55% | growth inhibition [2] 3.38% | viability increase [3] -0.84% | viability [4] 104% | viability [5] 102% | inhibition [6] 2.03% | RAM network inhibition [7] 2.08%

CCOC(=O)c1cccc(NC(=O)Cn2cc3c(n2)CCC(C)C3)c1 (configuration not stated)
inactive: growth inhibition [1] 4.72% | growth inhibition [2] 17.6% | viability increase [3] -0.48% | viability [4] 101% | viability [5] 92.3% | inhibition [6] 1.12% | RAM network inhibition [7] 0.81%

CN1CCN(CCCNC(=O)c2cc3c(-c4ccc(Cl)cc4)nn(C)c3s2)CC1
inactive: growth inhibition [1] -8.24% | growth inhibition [2] -2.25% | viability increase [3] -8.21% | inhibition [6] 0.445% | RAM network inhibition [7] 0.92%
active: viability [4] 2.18% | viability [5] 2%

COc1ccc(C(=O)Nc2ccc3oc(-c4cccc(F)c4)nc3c2)cc1OC
inactive: growth inhibition [1] -9.88% | growth inhibition [2] -5.71% | viability increase [3] -2.46% | viability [4] 95.1% | viability [5] 90.3% | inhibition [6] 3.53% | RAM network inhibition [7] 3.33%

CC1(C)CC(=O)C2=C(C1)OC(N)=C(C#N)C21CCN(Cc2ccccc2)CC1
inactive: growth inhibition [1] -19.9% | growth inhibition [2] -21.6% | viability increase [3] -3.46% | viability [4] 97.7% | viability [5] 97.6% | inhibition [6] 2.13% | RAM network inhibition [7] 5.53%

O=S(=O)(c1cccc2cccnc12)N1CCN(Cc2ccc3c(c2)OCO3)CC1
inactive: growth inhibition [1] -7.45% | growth inhibition [2] -17.5% | viability increase [3] -0.35% | viability [4] 84.3% | viability [5] 92.2% | inhibition [6] 1.28% | RAM network inhibition [7] 0.52%

COc1ccc(N2CC(C(=O)NC3CC(C)(C)NC(C)(C)C3)CC2=O)cc1 (configuration not stated)
inactive: growth inhibition [1] -9.42% | growth inhibition [2] -4.41% | viability increase [3] 0.06% | viability [4] 99.8% | viability [5] 104% | inhibition [6] 0.515% | RAM network inhibition [7] 2.14%

C=CCOC(=O)C1=C(C)NC(=O)NC1c1ccc(Cl)cc1 (configuration not stated)
inactive: growth inhibition [1] -3.88% | growth inhibition [2] -3.15% | viability increase [3] 0.95% | viability [4] 102% | viability [5] 88.2% | inhibition [6] -0.115% | RAM network inhibition [7] 2.31%

Cc1oc(C(C)(C)C)cc1C(=O)Nc1ccc(C(=O)O)cc1
inactive: growth inhibition [1] 6.25% | growth inhibition [2] -11.5% | viability increase [3] 2.02% | viability [4] 103% | viability [5] 91% | inhibition [6] 0.6% | RAM network inhibition [7] -1.87%

CC12C(=O)N(c3cccc4cccnc34)C(=O)C1C1C=CC2C1 (configuration not stated)
inactive: growth inhibition [1] -7.71% | growth inhibition [2] 2.71% | viability increase [3] -1.54% | viability [4] 103% | viability [5] 102% | inhibition [6] 0.395% | RAM network inhibition [7] 1.05%
